Experimental data from publication PMC8712509 (International Journal of Nanomedicine, 2021).

What was measured:
SGC-7901 cells = experiment: Cytotoxicity assay; assay type: cell-based, Human; conditions: SGC-7901, MTT, n=3
Method in brief: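 SGC-7901 cells were grown in RPMI-1640 with 10% FBS, 1% penicillin and 1% streptomycin at 37°C, 5% CO2. Log-phase cells were seeded in triplicate at 1.0×10^4 cells/well overnight. Free drug or liposomal test formulations (1.0–100.0 µg/mL drug) were added for 24, 48 or 72 h. MTT (5.0 mg/mL stock) was added for 4 h, then DMSO, and OD read at 490 nm. IC50 was derived from viability.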

[1] = Pharmacokinetics in plasma; assay type: in vivo; conditions: ICR mice, single 10.0 mg/kg iv
[2] = Biodistribution in major organs; assay type: in vivo; conditions: ICR mice, single 10.0 mg/kg iv

O=C1[O][Pt]2([NH][C@@H]3CCCC[C@H]3[NH]2)[O]C1=O (relative stereo) [OXA, (1R-trans)-(1,2-cyclohexanediamine-N,N’)[oxalic acid (2-)-O,O’] platinum]
IC50 (SGC-7901 cells; 48 h): 15.87 ± 0.27 µg/mL | IC50 (SGC-7901 cells; 72 h): 14.17 ± 0.14 µg/mL | last time at which OXA was detectable in plasma (undetectable after) [1]: 8 h | plasma concentration of OXA ([1]; 0.08 h): 28590 ± 920 ng/mL | plasma concentration of OXA ([1]; 0.17 h): 25030 ± 320 ng/mL | plasma concentration of OXA ([1]; 0.50 h): 4490 ± 350 ng/mL | plasma concentration of OXA ([1]; 1 h): 3200 ± 100 ng/mL | plasma concentration of OXA ([1]; 2 h): 2860 ± 240 ng/mL | plasma concentration of OXA ([1]; 4 h): 1990 ± 120 ng/mL | plasma concentration of OXA ([1]; 6 h): 1500 ± 700 ng/mL | plasma concentration of OXA ([1]; 8 h): 640 ± 110 ng/mL | CL ([1]; plasma, n=3): 5.53 ± 1.5 mL/min/kg | CLz ([1]; plasma, n=3): 5.85 ± 0.217 mL/min/kg | K10 ([1]; plasma, n=3): 1.319 ± 0.250 h⁻¹ | K12 ([1]; plasma, n=3): 5.632 ± 0.360 h⁻¹ | K21 ([1]; plasma, n=3): 0.828 ± 0.070 h⁻¹ | MRT(0-t) ([1]; plasma, n=3): 2.535 ± 0.520 H | MRT(0-∞) ([1]; plasma, n=3): 4.319 ± 0.130 H | T1/2z ([1]; plasma, n=3): 4.995 ± 0.360 H | Tmax ([1]; plasma, n=3): 0.250 ± 0.015 H | t1/2α ([1]; plasma, n=3): 0.215 ± 0.077 H | t1/2β (elimination half-life) ([1]; plasma, n=3): 3.214 ± 0.420 H | OXA concentration in heart ([2]; 0.5 h): 8.59 ± 0.06 µg/g | OXA concentration in kidneys ([2]; 0.5 h): 8.73 ± 0.45 µg/g | OXA concentration in liver ([2]; 0.5 h): 14.00 ± 0.30 µg/g | OXA concentration in lungs ([2]; 0.5 h): 4.60 ± 0.13 µg/g | OXA concentration in spleen ([2]; 0.5 h): 14.27 ± 0.44 µg/g | OXA concentration in heart ([2]; 1 h): 10.27 ± 0.44 µg/g | OXA concentration in kidneys ([2]; 1 h): 4.02 ± 0.61 µg/g | OXA concentration in liver ([2]; 1 h): 12.49 ± 0.56 µg/g | OXA concentration in lungs ([2]; 1 h): 3.70 ± 0.22 µg/g | OXA concentration in spleen ([2]; 1 h): 13.40 ± 0.80 µg/g | OXA concentration in heart ([2]; 2 h): 6.79 ± 0.40 µg/g | OXA concentration in kidneys ([2]; 2 h): 2.85 ± 0.27 µg/g | OXA concentration in liver ([2]; 2 h): 12.50 ± 0.58 µg/g | OXA concentration in lungs ([2]; 2 h): 4.35 ± 0.63 µg/g | OXA concentration in spleen ([2]; 2 h): 13.21 ± 0.22 µg/g | OXA concentration in heart ([2]; 4 h): 5.55 ± 0.45 µg/g | OXA concentration in kidneys ([2]; 4 h): 2.36 ± 0.70 µg/g | OXA concentration in liver ([2]; 4 h): 10.91 ± 1.56 µg/g | OXA concentration in lungs ([2]; 4 h): 4.98 ± 0.18 µg/g | OXA concentration in spleen ([2]; 4 h): 10.35 ± 1.53 µg/g | OXA concentration in heart ([2]; 6 h): 4.22 ± 0.14 µg/g | OXA concentration in kidneys ([2]; 6 h): 2.84 ± 0.25 µg/g | OXA concentration in liver ([2]; 6 h): 8.87 ± 0.40 µg/g | OXA concentration in lungs ([2]; 6 h): 4.54 ± 0.90 µg/g | OXA concentration in spleen ([2]; 6 h): 10.56 ± 0.56 µg/g | OXA concentration in heart ([2]; 8 h): 3.26 ± 0.34 µg/g | OXA concentration in kidneys ([2]; 8 h): 2.65 ± 0.12 µg/g | OXA concentration in liver ([2]; 8 h): 7.06 ± 0.44 µg/g | OXA concentration in lungs ([2]; 8 h): 3.94 ± 0.12 µg/g | OXA concentration in spleen ([2]; 8 h): 4.81 ± 0.33 µg/g | AUC(0-t), heart ([2]; n=3): 48.080 ± 1.690 µg·h/g | AUC(0-t), kidneys ([2]; n=3): 27.380 ± 1.870 µg·h/g | AUC(0-t), liver ([2]; n=3): 87.870 ± 1.360 µg·h/g | AUC(0-t), lungs ([2]; n=3): 34.130 ± 1.960 µg·h/g | AUC(0-t), spleen ([2]; n=3): 118.170 ± 4.560 µg·h/g | AUC(0-∞), heart ([2]; n=3): 68.591 ± 5.210 µg·h/g | AUC(0-∞), kidneys ([2]; n=3): 69.442 ± 5.640 µg·h/g | AUC(0-∞), liver ([2]; n=3): 161.538 ± 3.960 µg·h/g | AUC(0-∞), lungs ([2]; n=3): 106.955 ± 9.140 µg·h/g | AUC(0-∞), spleen ([2]; n=3): 128.580 ± 9.360 µg·h/g | MRT, heart ([2]; n=3): 5.574 ± 0.980 h | MRT, kidneys ([2]; n=3): 16.594 ± 2.220 h | MRT, liver ([2]; n=3): 9.330 ± 1.020 h | MRT, lungs ([2]; n=3): 17.707 ± 1.990 h | MRT, spleen ([2]; n=3): 5.990 ± 0.230 h
